Data on 7 compounds can be found in ChEMBL document CHEMBL1148723, “Structure-based rational design of beta-hairpin peptides from discontinuous epitopes of cluster of differentiation 2 (CD2) protein to modulate cell adhesion interaction” (J Med Chem, 2007).

The source made the active and inactive calls. The calls are words filed in the database; no cut-off is given here. Peptide text beside a SMILES is read from it.

The test system of one experiment is Erythrocyte. As to the kind of experiment: Inhibition of CD2-CD58 interaction assessed as inhibition of E-rosette formation between Jurkat cells and sheep RBCs at 200 uM. Format: cell-based. Also on record: Activity: scale not given: the % may be the effect or the level left. The gist of the method:
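E-rosetting: test peptide added first to AET-treated sheep red blood cells (CD58-expressing), then an equal amount of Jurkat T cells (CD2-expressing). Cells with five or more bound SRBCs scored as rosettes. Read-out is % inhibition of rosette formation versus untreated cells, mean of three independent experiments; anti-CD58 antibody as positive control.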

Experiment [1] deals with Jurkat. As to the kind of experiment: Inhibition of CD2-CD58 interaction assessed as inhibition of adhesion between Jurkat cells and Caco-2 cells. Type of experiment: cell-based. Conditions: Homo sapiens, dose or concentration not given here. The method in brief:
(§1)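 Lymphocyte–epithelial adhesion: peptide added to confluent Caco-2 monolayer (hCD58), then BCECF-labelled Jurkat cells (hCD2). 45 min at 37 °C, nonadherent cells washed off with PBS, bound Jurkat cells lysed with Triton X-100, lysate fluorescence read. Result expressed as % inhibition versus untreated, mean of three independent experiments.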

For experiment [2], the system named is Jurkat. As to the kind of experiment: Inhibition of CD2-CD58 interaction assessed as inhibition of adhesion between Jurkat cells and Caco-2 cells at 90 uM. Type of experiment: cell-based. Conditions: Homo sapiens. The gist of the method: as §1
In a further experiment the test system is Jurkat (Homo sapiens). Description: Inhibition of ICAM1-LFA1 mediated adhesion in Jurkat cells.

Regarding `CC[C@H](C)[C@@H]1NC(=O)[C@H](CC(=O)O)NC(=O)[C@H](CC(=O)O)NC(=O)[C@H](N)C(C)(C)SSC[C@@H](C(=O)O)NC(=O)[C@H](CC(=O)O)NC(=O)[C@H](Cc2ccc(O)cc2)NC(=O)[C@H]([C@@H](C)CC)NC(=O)[C@H](CO)NC(=O)[C@H](C(C)C)NC(=O)[C@H](Cc2c[nH]c3ccccc23)NC(=O)[C@H](CCCCN)NC1=O`, the inhibition with Erythrocyte came out at 30%. The same measure, in the same setting: for `CC[C@H](C)[C@H](NC(=O)[C@H](CC(=O)O)NC(=O)[C@H](CC(=O)O)NC(=O)[C@@H](NC(=O)[C@H](CCCCN)NC(=O)[C@@H](N)Cc1c[nH]c2ccccc12)[C@@H](C)CC)C(=O)N[C@@H](CC(=O)O)C(=O)N[C@@H](CCCCN)C(=O)N[C@H](C(=O)N[C@@H](CC(=O)O)C(=O)N[C@@H](Cc1ccc(O)cc1)C(=O)N[C@H](C(=O)N[C@@H](CO)C(=O)N[C@H](C(=O)O)C(C)C)[C@@H](C)CC)[C@@H](C)O` (H-WKIDDIDKTDYISV-OH) the value was 15%. Regarding `CC[C@H](C)[C@H](N)C(=O)N[C@@H](CC(=O)O)C(=O)N[C@@H](CC(=O)O)C(=O)N[C@H](C(=O)N[C@@H](CCCCN)C(=O)N[C@@H](Cc1c[nH]c2ccccc12)C(=O)N[C@@H](CCC(=O)O)C(=O)N[C@@H](CCCCN)C(=O)N[C@H](C(=O)N[C@@H](CO)C(=O)N[C@H](C(=O)N[C@@H](Cc1ccc(O)cc1)C(=O)N[C@@H](CC(=O)O)C(=O)N[C@H](C(=O)O)[C@@H](C)O)[C@@H](C)CC)C(C)C)[C@@H](C)CC` (H-IDDIKWEKVSIYDT-OH), the inhibition with Jurkat [1] stood at 30%. `CC[C@H](C)[C@H](NC(=O)[C@H](CCCCN)NC(=O)[C@@H](N)Cc1c[nH]c2ccccc12)C(=O)N[C@@H](CC(=O)O)C(=O)N[C@@H](CC(=O)O)C(=O)N[C@H](C(=O)N[C@H](C(=O)N[C@@H](CC(=O)O)C(=O)N[C@@H](Cc1ccc(O)cc1)C(=O)N[C@H](C(=O)N[C@@H](CO)C(=O)N[C@H](C(=O)O)C(C)C)[C@@H](C)CC)[C@@H](C)O)[C@@H](C)CC` (H-WKIDDITDYISV-OH): the inhibition with Erythrocyte was 35%.

As to `CC[C@H](C)[C@@H]1NC(=O)[C@H](CC(=O)O)NC(=O)[C@H](CC(=O)O)NC(=O)[C@H]([C@@H](C)CC)NC(=O)[C@H](CCCCN)NC(=O)[C@H](N)C(C)(C)SSC[C@H](C(=O)O)NC(=O)[C@H](CO)NC(=O)[C@H]([C@@H](C)CC)NC(=O)[C@H](Cc2ccc(O)cc2)NC(=O)[C@H](CC(=O)O)NC(=O)[C@H]([C@@H](C)O)NC(=O)[C@H](CCCCN)NC(=O)[C@H](CC(=O)O)NC1=O`, the inhibition in the experiment with Erythrocyte was 25%. With `CC[C@H](C)[C@@H]1NC(=O)[C@H](CCCCN)NC(=O)[C@H](N)C(C)(C)SSC[C@H](C(=O)O)NC(=O)[C@H](CO)NC(=O)[C@H]([C@@H](C)CC)NC(=O)[C@H](Cc2ccc(O)cc2)NC(=O)[C@H](CC(=O)O)NC(=O)[C@H]([C@@H](C)O)NC(=O)[C@H]([C@@H](C)CC)NC(=O)[C@H](CC(=O)O)NC(=O)[C@H](CC(=O)O)NC1=O`, the inhibition in the experiment with Jurkat [2] was determined as 60%. The outcome in the experiment with Jurkat (Homo sapiens) was inactive. Besides, the Activity in the experiment with Erythrocyte came out at 45%. Regarding `CC[C@H](C)[C@@H]1NC(=O)[C@H](CC(=O)O)NC(=O)[C@H](CC(=O)O)NC(=O)[C@H](N)C(C)(C)SSC[C@H](C(=O)O)NC(=O)[C@H](CC(=O)O)NC(=O)[C@H](Cc2ccc(O)cc2)NC(=O)[C@H]([C@@H](C)CC)NC(=O)[C@H](CO)NC(=O)[C@H](C(C)C)NC(=O)[C@H](CCCCN)NC(=O)[C@H](CCC(=O)O)NC(=O)[C@H](Cc2c[nH]c3ccccc23)NC(=O)[C@H](CCCCN)NC1=O`, the inhibition worked out at 50% in the experiment on Jurkat [2] and 40% in the experiment with Erythrocyte. For the same compound, the result in the experiment with Jurkat (Homo sapiens) was inactive.

What is called inhibition is how much of the control response was suppressed.
